Only a selection was taken, and hits are over-represented in it overall.
UPR XBP1 act – activators of adaptive arm of unfolded protein response (XBP1) | hit rate 0.33% among 330,000 | activation, % at 20 µM | CHO-XBP1 luciferase reporter, IRE1-XBP1 UPR activation, luminescence; percent of tunicamycin response, DMSO as zero;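 active means versus positive control, 20 µM dose yields 30% or more activation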;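 further: 100% = tunicamycin at 10 µg/mL and 0% = DMSO only wells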
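Signal: luciferase luminescence; Assay system: CHO-XBP1 luciferase reporter cells; Amount: one thousand reporter cells per well; Dosing: 20 µM single concentration, DMSO 1%; Benchmarks: high control tunicamycin 10 µg/mL final, low control DMSO vehicle only; Schedule: 6 h compound exposure at 37 °C, 5% CO2; Evaluation: percent activation relative to tunicamycin reference.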
TbMetRS inhib – blocks T. brucei methionyl-tRNA synthetase activity; purified T. brucei MetRS, ATP depletion, Kinase-Glo luminescence; inhibition, % at 11.9 µM; hit rate 0.4% among 360,000;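 active means inhibition above a per-plate cutoff of the control wells' mean inhibition plus 3 SD, cut at about 5.5% in these data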;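 further: 0% = DMSO wells median and 100% = median of wells with control inhibitor compound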
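Dosing: 11.9 µM compound single dose, 0.9% DMSO; Assay system: purified T. brucei MetRS enzyme; Measured by: Kinase-Glo luciferase luminescence reporting remaining unconsumed ATP; Schedule: 15 min plus 2 h at 25 °C.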
V-ATPase pH – alters yeast V-ATPase proton transport. S. cerevisiae, pHLuorin cytosolic pH fluorescence. response, % at 10 µM. hit rate 0.37% among 350,000; in the data active means response mostly above about 7.3%, no sharp cut-off; inactive means mostly below about 5.4%; further: actives read high
CHOP UPR activ – activators of apoptotic arm of unfolded protein response (CHOP) | CHO-CHOP luciferase reporter, UPR activation, luminescence; percent of tunicamycin response over DMSO baseline | activation, % at 10 µM | hit rate 0.34% among 330,000;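 active means at 10 µM dose, activation of 40% or more, normalized to positive control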;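 further: 100% = tunicamycin at 10 µg/mL and 0% = DMSO alone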
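Assay system: CHO cells with stable CHOP pathway luciferase reporter; Buffer or medium: F12 plus 10% serum; Times: 16-18 h cell attachment, then 6 h compound exposure, 37 °C; Signal: luciferase luminescence; Read-out basis: percent activation relative to tunicamycin control; Control set: tunicamycin high control, DMSO low control.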
CHOP inhibitor – blocks CHOP induction under ER stress; hit rate 3.8% among 220,000; inhibition, % at 10 µM; AID 2732; CHO-K1 CHOP-promoter luciferase, tunicamycin-induced, 15-18 h;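 active means compounds that reduced the stress-induced luciferase reporter signal by more than about 70% of percent inhibition, limit read from the data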;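 further: 0% = tunicamycin plus vehicle and 100% = wells without tunicamycin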
Active calls of the source: *; · = no result given.

SMILES	UPR XBP1 act	TbMetRS inhib	V-ATPase pH	CHOP UPR activ	CHOP inhibitor
COc1ccc(-c2coc3cc(O[C@@H]4O[C@H](CO)[C@@H](O)[C@H](O)[C@H]4O)ccc3c2=O)cc1	1.8	-0.4	8.8	6.7	·
CCN(c1ccccc1)c1nc(C#N)nc(N(CC)c2ccccc2)n1	0.0	-0.6	-8.2	1.9	58.5
OCC1NC[C@@H](O)C(O)[C@@H]1O (stereo partly drawn)	·	·	·	·	15.5
O=C(CSc1nc2ccccc2[nH]1)Nc1ccc2[nH]c(=O)[nH]c2c1	0.0	0.2	3.3	1.9	·
O=C(Nc1cccc2c1CCCC2)c1cc([N+](=O)[O-])ccc1Cl	-5.0	-0.9	9.7*	-0.1	18.4
CC/C(=N\Nc1ccc([N+](=O)[O-])cc1)c1ccccc1	2.1	0.0	-1.3	0.5	75.3*
O=C(CCCN1CCN(c2ccccc2)CC1)c1ccc(F)cc1	·	-0.2	1.3	·	·
COc1ccc(N=CC2=C(Nc3ccc(OC)cc3)c3c(C)nn(-c4ccccn4)c3CC2)cc1	5.6	·	·	59.3*	·
O=C(NCc1cccc(C(F)(F)F)c1)C1C(=O)Nc2ccccc2C(=O)N1C1CCCC1 (stereo not drawn)	·	-0.5	·	·	·
CCOc1ccc(/C=C2\SC(=S)N(Nc3ccccc3)C2=O)cc1OC	2.0	-0.9	-0.6	1.2	81.7*
O=C(c1cccc(S(=O)(=O)N2CCCC2)c1)c1nnc(-c2ccncc2)o1	-4.3	-0.6	-3.5	0.9	5.4
CCN(CCNC(=O)Nc1ccc(Cl)cc1)c1ccccc1	0.1	4.6	-0.8	-0.4	75.2*
Clc1ccc(-c2onc3c2CCCC3)cc1	-0.4	-0.1	0.7	1.5	77.7*
Fc1cccc(CCN2CCNC[C@@H]2Cc2ccccc2)c1	0.9	-0.3	3.8	0.8	·
Cc1ccc(NC(=O)C2OCCc3ccccc32)cc1 (stereo not drawn)	5.0	-0.2	-1.3	3.7	28.5
OCc1cn(-c2ccccc2)nc1-c1ccc(-c2nn(-c3ccccc3)cc2CO)cc1	7.9	-1.2	-2.6	14.6	88.3*
COC(=O)c1ccccc1NC(=O)c1cc(OC)cc(OC)c1	1.2	-1.3	-2.2	0.6	82.4*
C/C=C1\C(=O)CC2C3CCC4=CC(=O)CC[C@]4(C)C3CC[C@]12C (stereo partly drawn)	·	·	·	·	12.2
COc1ccc(-c2csc(NC(=O)CCNC(=O)c3ccco3)n2)cc1	·	-0.3	-1.1	·	·
COCCN(C(=O)C1CCCC1)c1c(N)n(Cc2ccccc2)c(=O)[nH]c1=O	-4.4	-0.5	·	-0.5	-8.2
O=c1c2ccccc2sc2nc(CCl)nn12	·	-0.1	7.7	·	·
O=C(CSC1=NCCS1)Nc1nc2ccccc2s1	4.2	0.2	-1.8	4.4	25.4
CSc1nc2n(n1)C(c1cccc(F)c1)C(C(=O)Nc1ccc(C)cc1C)=C(C)N2 (stereo not drawn)	0.1	-0.6	3.5	-0.4	34.1
O=C(CSc1nnc(NC(=O)c2ccccc2Cl)s1)Nc1ccc2c(c1)oc1ccccc12	1.0	·	·	3.2	70.5*
CCC(C)[C@H](NC(=O)N1CC(=O)Nc2ccccc21)C(=O)N[C@@H](C(=O)O)c1ccccc1 (stereo partly drawn)	2.1	-0.5	-3.0	-2.9	·
SMILES	UPR XBP1 act	TbMetRS inhib	V-ATPase pH	CHOP UPR activ	CHOP inhibitor
O=c1[nH]c(/C=C/c2ccc(Br)cc2)nc2ccccc12	-5.7	-0.5	1.4	1.2	·
COc1cccc(C(NC(C)=O)c2nc(-c3cccc(O)c3)cs2)c1 (stereo not drawn)	·	0.7	·	·	·
COc1ccc(NC(=O)c2ccccc2-c2ccccc2)cc1	-0.1	-0.9	-0.4	-0.9	10.8
CCOC(=O)CSc1nc2ccc(NC(C)=O)cc2s1	-1.4	-0.2	0.4	0.6	90.0*
CCCC(=O)Nc1ccc(S(=O)(=O)N2CCC(c3nc4ccccc4[nH]3)CC2)cc1	-1.7	0.1	19.9*	0.9	·
Cn1c(=O)[nH]c(=O)c2c1nc(N1CCC(Cc3ccccc3)CC1)n2Cc1ccccc1	-2.9	-0.2	-2.0	-0.2	88.1*
COC(=O)Cn1c(=NC(=O)c2nc3ccccc3s2)sc2cc(S(C)(=O)=O)ccc21	41.7*	·	·	2.2	-82.7
C=CC[C@@H](CC(=O)N[C@H](CO)Cc1ccccc1)C(=O)N[C@@H](COC(=O)[C@@H](CC=C)CC(=O)OC(C)(C)C)Cc1ccccc1	-3.2	0.5	0.0	1.9	·
CN=c1scc(-c2ccc(F)cc2)n1/N=C/c1ccc(O)c(O)c1	-4.2	-0.5	0.8	31.4	71.9*
Cc1ccc(S(=O)(=O)NCc2c(-c3ccccc3)c3cc(Cl)ccc3[nH]c2=O)cc1	2.9	-0.1	-0.2	1.5	103.3*

Screening data deposited in PubChem by several laboratories.
